PMC3055594 (Glycobiology, 2010)
Where two headings read alike, the source gives them in different places.

Key:
Mt-PrsA [1] = biological target: T1, Mt-PrsA (Mycobacterium tuberculosis, UniProt P9WKE3); test: Continuous enzyme-coupled spectrophotometric assay of Mt-PrsA; assay type: biochemical
T1 sequence (P9WKE3 1-326): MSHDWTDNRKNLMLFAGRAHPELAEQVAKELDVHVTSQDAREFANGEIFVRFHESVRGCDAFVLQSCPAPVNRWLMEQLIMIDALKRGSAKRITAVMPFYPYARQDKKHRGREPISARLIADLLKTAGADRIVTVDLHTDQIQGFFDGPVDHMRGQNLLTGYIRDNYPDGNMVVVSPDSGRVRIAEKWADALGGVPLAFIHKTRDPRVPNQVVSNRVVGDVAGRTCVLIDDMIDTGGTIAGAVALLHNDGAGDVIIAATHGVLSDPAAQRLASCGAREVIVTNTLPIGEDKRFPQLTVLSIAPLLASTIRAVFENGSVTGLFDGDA

Mt-PrsA [2] = biological target: T1, Mt-PrsA; test: Intrinsic tryptophan fluorescence; assay type: binding
Procedure, shortened: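 Excitation was at 292 nm; emission spectra were taken at 300–400 nm 5 min after each ligand aliquot. ΔFemission at 335 nm was plotted against [L] and fitted for Kd and Hill n. R5P was titrated with or without 5 mM AMPPNP, and AMPPNP with or without 5 mM R5P.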

Mt-PrsA [3] = biological target: T1, Mt-PrsA; assay type: biochemical; settings: 2 mM final concentration, 37°C
[4] = test system: arabinofuranosyltransferases EmbA, EmbB, EmbC and AftB; assay type: biochemical, Mycobacterium smegmatis; settings: EMB 100 µg/mL; ADP 2 mM
Mt-PrsA [5] = biological target: T1, Mt-PrsA; settings: 5 mM ligand
Procedure, shortened: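 Recombinant Mt-PrsA was purified by Ni2+-NTA with a 250 mM imidazole step to ~98% purity, then dialyzed into 50 mM KH2PO4 (pH 7.9), 300 mM NaCl, 1 mM DTT. Sedimentation velocity was run with absorbance optics using no ligand or 5 mM R5P, ATP or ADP. The read-out was the molar mass distribution c(M) against apparent molecular weight.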

[6] = read-out: Kd (ITF), ligand alone, 70 µM Mt-PrsA

In the case of `Nc1ncnc2c1ncn2[C@@H]1O[C@H](COP(=O)(O)OP(=O)(O)O)[C@@H](O)[C@H]1O` [ADP], the Ki (Mt-PrsA [1]; read-out: Ki against increasing [ATP], saturating [R5P], Eq. (6)) is reported as 522 µM, the “Hill coefficient (n) of binding (ITF)” value (Mt-PrsA [2]; ligand alone) is reported as 2 and the Kd (Mt-PrsA [2]; [6]) is reported as 513 µM. For the same molecule, the “effect on Mt-PrsA activity / p[14C]Rpp formation” value (Mt-PrsA [3]) was “strongly inhibited”, the “effect on AraT-dependent product formation” value [4] was “inhibition of any AraT-dependent product formation” and the “effect on oligomeric state of Mt-PrsA, c(M) distribution” value (shortened to “effect on oligomeric state of Mt-PrsA”) (Mt-PrsA [5]) was “shifted toward an increase in the hexameric state”.
With `Nc1ncnc2c1ncn2C1OC(COP(=O)(O)OP(=O)(O)NP(=O)(O)O)C(O)C1O` (stereo not drawn) [AMPPNP, 5'-adenylyl-β,γ-imidodiphosphate] the “Hill coefficient (n) for AMPPNP in the presence of R5P” value (Mt-PrsA [2]; 5 mM R5P) was 5, the “Hill coefficient (n) of binding (ITF)” value (Mt-PrsA [2]; ligand alone) was about 4 and the Kd (Mt-PrsA [2]; [6]) was 31 µM. The Kd (Mt-PrsA [2]; read-out: Kd for AMPPNP in the presence of R5P, 5 mM R5P) was 28.2 µM.
With `Nc1ncnc2c1ncn2[C@@H]1O[C@H](COP(=O)(O)OP(=O)(O)OP(=O)(O)O)[C@@H](O)[C@H]1O` [ATP] the “apparent Hill coefficient (n), kinetics” value (Mt-PrsA [1]; increasing [ATP], saturating R5P, 50 mM Pi) was 1.68, the “Vmax for ATP” value (Mt-PrsA [1]; saturating R5P, 50 mM Pi) was 601 µmol⁻¹ min⁻¹ mg⁻¹ and the “S0.5 for ATP” value (Mt-PrsA [1]; saturating R5P, 50 mM Pi, Eq. (4)) was 62.65 µM. For the same molecule, the “Hill coefficient (n) of binding (ITF)” value (Mt-PrsA [2]; ligand alone) was about 4, the Kd (Mt-PrsA [2]; [6]) was 28.3 µM and the “c(M) peak position” value (Mt-PrsA [5]) was ~70,000 Da. For the same molecule, the “effect on oligomeric state of Mt-PrsA” value (Mt-PrsA [5]) was “reduction in the intensity of the hexameric species”.
`[Ca+2].[Cl-].[Cl-]` [CaCl2] was tested, and the “effect on Mt-PrsA activity / p[14C]Rpp formation” value (Mt-PrsA [3]) was “loss of Mt-PrsA activity”.
For `CC[C@@H](CO)NCCN[C@@H](CC)CO` [EMB, ethambutol], the “effect on AraT-dependent product formation” value [4] was “loss of the upper band with only the lower band remaining”.
For `O=P(O)(O)O` [Pi, inorganic phosphate], the “concentration required for full enzyme activation” value (Mt-PrsA [1]) was 50 mM.
`O=C[C@H](O)[C@H](O)[C@H](O)COP(=O)(O)O` [R5P, ribose-5-phosphate] was tested, and the Km (Mt-PrsA [1]; read-out: Km for R5P, saturating ATP, 50 mM Pi, Eq. (2)) was 8.2 µM, the “Vmax (increasing R5P)” value (Mt-PrsA [1]; saturating ATP, 50 mM Pi) was 530 µmol⁻¹ min⁻¹ mg⁻¹ and the Kd (Mt-PrsA [2]; Kd (ITF), ligand alone, 70 µM Mt-PrsA) was 24.8 µM. For the same molecule, the Kd (Mt-PrsA [2]; apparent Kd for R5P in the presence of AMPPNP, 5 mM AMPPNP) was 21.4 µM and the “effect on oligomeric state of Mt-PrsA” value (Mt-PrsA [5]) was “no apparent change in the equilibrium or oligomeric state”.
